Reference: ChEMBL document CHEMBL4145474, “Discovery of novel piperonyl derivatives as diapophytoene desaturase inhibitors for the treatment of methicillin-, vancomycin- and linezolid-resistant Staphylococcus aureus infections” (Eur J Med Chem, 2018)
Active and inactive are the calls of the source. The rule behind the calls is not given here.

How the values were obtained:
[1] = biological target: T1, 4,4'-diapophytoene desaturase (4,4'-diaponeurosporene-forming) (Staphylococcus aureus (strain Newman)) (UniProt O07855); test: Inhibition of CrtN in methicillin-resistant Staphylococcus aureus USA400 MW2 assessed as bacterial survival after 6 hrs by human whole blood killing assay (reference value: 23.33%)
T1 sequence (whole entry): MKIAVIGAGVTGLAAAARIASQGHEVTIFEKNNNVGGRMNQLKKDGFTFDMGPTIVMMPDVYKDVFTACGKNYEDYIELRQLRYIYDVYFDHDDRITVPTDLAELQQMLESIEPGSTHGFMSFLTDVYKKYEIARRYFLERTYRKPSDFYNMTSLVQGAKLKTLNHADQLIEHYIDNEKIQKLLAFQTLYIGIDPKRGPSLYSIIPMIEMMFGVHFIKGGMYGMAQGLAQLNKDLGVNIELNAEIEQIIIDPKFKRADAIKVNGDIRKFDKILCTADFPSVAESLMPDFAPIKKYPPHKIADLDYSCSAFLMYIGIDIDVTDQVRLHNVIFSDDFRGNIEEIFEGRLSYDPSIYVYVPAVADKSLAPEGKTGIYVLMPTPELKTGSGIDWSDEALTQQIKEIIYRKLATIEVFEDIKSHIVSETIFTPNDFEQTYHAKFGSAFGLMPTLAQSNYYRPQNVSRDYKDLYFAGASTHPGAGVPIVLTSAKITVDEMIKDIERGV
Method in brief: (§1)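 Overnight cultures spun, resuspended in sterile PBS at 1 × 10⁷ CFU/mL, then mixed 1:10 with fresh whole blood from healthy human volunteers (final 1 × 10⁶ CFU/mL). Incubated 6 h at 37 °C; surviving CFU counted by plating dilutions on TSA. Two independent experiments.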

[2] = biological target: T2, 4,4'-diapophytoene desaturase (4,4'-diaponeurosporene-forming) (Staphylococcus aureus (strain Mu50 / ATCC 700699)) (UniProt Q99R76); test: Inhibition of CrtN in vancomycin-intermediate methicillin-resistant Staphylococcus aureus Mu50 assessed as bacterial survival after 6 hrs by human whole blood killing assay (reference value: 8.66%); conditions: Staphylococcus aureus subsp. aureus Mu50; method in brief: as §1
T2 sequence (whole entry): T1 sequence (whole entry)

[3] = biological target: T1, 4,4'-diapophytoene desaturase (4,4'-diaponeurosporene-forming) (Staphylococcus aureus (strain Newman)); test: Inhibition of CrtN in wild type Staphylococcus aureus Newman assessed as decrease in bacterial survival at 1 uM after 24 hrs by H2O2 killing assay relative to control; conditions: Staphylococcus aureus subsp. aureus str. Newman
Method in brief: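 Bacteria were grown 24 h at 37 °C in TSB with compound, DMSO vehicle or NAC, then washed twice in PBS. Each reaction held 4 × 10⁶ CFU with H₂O₂ at 1.5% final, shaken 30 min at 37 °C and 250 rpm, then quenched with 1000 U/mL catalase. Survival was counted as CFU on TSA. Two independent experiments.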

Staphylococcus aureus [4] = test: Growth inhibition of methicillin-resistant Staphylococcus aureus USA400 MW2 at 0.2 mM incubated for overnight; format: functional, organism-based
Method in brief: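 Overnight cultures washed in PBS and diluted in TSB to OD600 ~1.0. Inoculated to a final OD600 of about 0.05 into TSB containing compound (0.2 or 0.05 mM, from a 20 mM DMSO stock) or DMSO growth control, overlaid with paraffin wax. OD600 read every 30 min during overnight incubation at 37 °C.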

Staphylococcus aureus [5] = test: Growth inhibition of wild type Staphylococcus aureus Newman at 0.2 mM incubated for overnight; format: functional, organism-based
Method in brief: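 A 20 mM DMSO stock was diluted in TSB to 0.2 mM final, with a DMSO growth control. Dilutions were overlaid with paraffin and held 4 h at 37 °C. Overnight cultures were PBS-washed and added to a final OD600 ≈ 0.05. Plates were incubated overnight at 37 °C with OD600 read every 30 min.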

Staphylococcus aureus [6] = test: Inhibition of pigmentation in methicillin-resistant Staphylococcus aureus USA400 MW2 after 48 hrs by spectrophotometric method; format: functional, organism-based; conditions: USA400 MW2, 48 h
Method in brief: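 Bacteria grown in 4 mL TSB for 48 h at 37 °C with compound serially diluted from DMSO, in duplicate; DMSO vehicle control and non-pigmented CrtN mutant as reference. Cells from 3 mL of culture washed twice with 0.01 M PBS and pigment extracted into methanol. Absorbance read at 450 nm; IC50 fitted from the concentration series.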

HEK-293T = test: Cytotoxicity against HEK293T cells assessed as reduction in cell viability after 72 hrs by CCK-8 assay; format: functional; conditions: Homo sapiens
Method in brief: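 HepG2 or HEK-293T cells were seeded at 5000 per well and grown 24 h at 37 °C, 5% CO₂. Cells were then exposed to compound for 72 h; compound came from DMSO, diluted in medium to final DMSO <0.4%, with a DMSO-matched vehicle control. Viability was read by 10% CCK-8 for 1 h, absorbance 450 nm, in triplicate.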

Staphylococcus aureus [7] = test: Antibacterial activity against wild type Staphylococcus aureus Newman infected in BALB/c mouse assessed as decrease in bacterial survival in mouse kidney at 0.1 to 0.4 mg, ip bid administered 4.5 days before 24 hrs bacterial infection measured after 90 hrs; format: functional, organism-based
Method in brief: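 Female BALB/c mice, 6-8 weeks old, infected retro-orbitally with 2.2 × 10⁷ CFU S. aureus Newman. Intraperitoneal dosing in 12 intervals: pre-treatment groups received a total of 50 or 200 mg/kg starting before infection; post-treatment groups received a total of 39 or 156 mg/kg starting 6 h after infection. Vehicle was ddH₂O. At 90 h post-infection, liver or kidney was homogenized in PBS/0.01% Triton X-100 and plated on TSA for CFU.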

Staphylococcus aureus [8] = test: Antibacterial activity against vancomycin-intermediate methicillin-resistant Staphylococcus aureus Mu50 infected in BALB/c mouse assessed as decrease in bacterial survival in mouse kidney at 0.1 to 0.4 mg, ip bid administered 4.5 days before 24 hrs bacterial infection measured after 90 hrs; format: functional, organism-based
Method in brief: (§2)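 6–8-week-old female BALB/c mice (SPF) dosed intraperitoneally twice daily over 4.5 d at 0.1 or 0.4 mg/bid. Pre-treatment started before infection; post-treatment started 6 h after infection. Vancomycin and linezolid controls given as pre-treatment at 0.4 mg/bid. Retro-orbital inoculation: Mu50 1.1 × 10⁹ CFU, NRS271 1.8 × 10⁸ CFU. Kidneys and livers homogenised in PBS/0.01% Triton X-100 and plated on TSA for CFU.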

Staphylococcus aureus [9] = test: Antibacterial activity against methicillin/linezolid-resistant Staphylococcus aureus NRS271 infected in BALB/c mouse assessed as decrease in bacterial survival in mouse liver at 0.1 to 0.4 mg, ip bid administered 4.5 days after 6 hrs bacterial infection measured after 90 hrs; format: functional, organism-based; method in brief: as §2
Staphylococcus aureus [10] = test: Antibacterial activity against wild type Staphylococcus aureus Newman infected in BALB/c mouse assessed as decrease in bacterial survival in mouse liver at 0.4 mg, ip bid administered 4.5 days before 12 hrs bacterial infection measured after 90 hrs relative to control; format: functional
Staphylococcus aureus [11] = test: Antibacterial activity against wild type Staphylococcus aureus Newman infected in BALB/c mouse assessed as decrease in bacterial survival in mouse liver at 0.1 mg, ip bid administered 4.5 days after 6 hrs bacterial infection measured after 90 hrs relative to control; format: functional
[12] = biological target: T3, 4,4'-diapophytoene desaturase (4,4'-diaponeurosporene-forming) (Staphylococcus aureus (strain Newman), UniProt O07855); test: Inhibition of Staphylococcus aureus Newman 6His-tagged CrtN expressed in Escherichia coli BL21(DE3) assessed as 4,4'-diapophytoene accumulation
T3 sequence (O07855 whole entry): T1 sequence (whole entry)

Q: With `CN(C/C=C/C=C/c1ccc(C(F)(F)F)cc1F)Cc1ccc2c(c1)OCO2.Cl` as the compound, how does the Survival [1] read?
A: The Survival was 0.93%.

Q: What about the Survival [2] of the same compound?
A: Its Survival is 0.28%.

Q: And the fold change (FC) [3]?
A: Its fold change (FC) is 11.7.

Q: And the “growth inhibition (GI)” value (Staphylococcus aureus [4])?
A: Its value is “inactive”.

Q: And the “growth inhibition (GI)” value (Staphylococcus aureus [5])?
A: Its value is “inactive”.

Q: What about the IC50 (Staphylococcus aureus [6]) of the same compound?
A: The IC50 was 7.6 nM.

Q: What about the CC50 (HEK-293T) of the same compound?
A: Its CC50 is 92600 nM.

Q: And the Activity (Staphylococcus aureus [7])?
A: Its Activity is “Active”.

Q: What about the Activity (Staphylococcus aureus [8]) of the same compound?
A: Its Activity is “Active”.

Q: And the Activity (Staphylococcus aureus [9])?
A: The Activity was “inactive”.

Q: And the Activity (Staphylococcus aureus [10])?
A: The Activity was 98.74%.

Q: And the Activity (Staphylococcus aureus [11])?
A: Its Activity is 97.06%.

Q: And the IC50 [12]?
A: The IC50 was 408 nM.
